Peptide text beside a SMILES is read from it. * marks the point of attachment. Cbz = O=C(OCc1ccccc1)*; CH2F = FC*
How the values were obtained:
ECa109 cells [1] = assay: Annexin V-FITC/PI flow cytometry apoptosis assay, ECa109; format: cell-based, human; conditions: ECa109, CQ 20 μmol/L alone, 72 h, Fig. 5D
EC9706 cells [2] = assay: Annexin V-FITC/PI flow cytometry apoptosis assay, EC9706; format: cell-based, human; conditions: EC9706, CQ 20 μmol/L alone, 72 h, Fig. 5D
[3] = test system: LC3B-II, P62, ATG3, ATG5, ATG7; assay: Western blot of autophagy proteins in ESCC cells; format: cell-based, human; conditions: ECa109 and EC9706 cells
NRF2, HO-1 = assay: Western blot of NRF2; format: cell-based, human; conditions: ECa109 and EC9706 cells
[4] = Toxicity evaluation in xenograft mice; format: in vivo, athymic BALB/c male nude mice; conditions: for HCT / HGB / MCH / MCHC / MCV / MPV / PLT / RBC / RDW / WBC: blood of xenograft mice, end of treatment; for Toxicity to nude mice (overall): therapeutic doses: SFN 5 mg/kg, CQ 60 mg/kg i.p. every other day, two weeks
ECa109 cells [5] = assay: CCK-8 cell proliferation assay, ECa109; format: cell-based, human; conditions: for IC50: Homo sapiens
Method in brief: (§1)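 Cells were kept in RPMI-1640 with 10% FBS, penicillin and streptomycin at 37 °C and 5% CO2. They were seeded in 96-well plates and exposed to the test compound over graded concentrations (e.g., 0–80 μmol/L) for 24, 48 or 72 h, alone or with modulators. CCK-8 reagent was then added, and optical density was read after a further 4 h. n = 3.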

EC9706 cells [6] = assay: CCK-8 cell proliferation assay, EC9706; format: cell-based, human; conditions: for IC50: Homo sapiens
Method in brief: as §1

ECa109 cells [7] = assay: Clonogenic assay, ECa109; format: cell-based, human
Method in brief: (§2)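 Cells in RPMI-1640 with 10% FBS at 37 °C, 5% CO2, seeded at 1 × 10³ cells/well in 6-well plates. Exposed to test compound (0, 5, 10 μmol/L) and grown 7 days. Colonies rinsed with PBS three times, fixed in 4% paraformaldehyde for 20 min, stained with 1% crystal violet for 30 min, then counted. Three independent experiments.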

EC9706 cells [8] = assay: Clonogenic assay, EC9706; format: cell-based, human
Method in brief: as §2

Het-1A cells = assay: CCK-8 cell proliferation assay, Het-1A; format: cell-based; conditions: Homo sapiens
[9] = test system: cleaved-caspase 9, BAX, BCL-2; assay: Western blot of apoptotic markers in ESCC cells; format: cell-based, human; conditions: ECa109 and EC9706 cells, SFN 10 μmol/L, 0-24 h, Fig. 2B
Method in brief: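 ECa109 and EC9706 cells were exposed to 10 μmol/L test compound for 0, 3, 6, 12 and 24 h. Equal protein (30 μg) was separated by SDS-PAGE and transferred to nitrocellulose. Membranes were blocked in 5% skimmed milk for 2 h at room temperature, given primary antibody overnight at 4 °C and secondary antibody for 2 h. Detection by ECL, bands quantified by densitometry, n = 3.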

ECa109 xenografts = assay: ECa109 xenograft in nude mice, anti-tumor efficiency; format: in vivo, athymic BALB/c male nude mice; conditions: ECa109 xenograft tumors, Fig. 7D
Method in brief: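 Male athymic BALB/c nude mice (4–6 weeks old, acclimatised 1 week) received 1 × 10^7 ECa109 cells in 0.2 mL PBS subcutaneously into the right flank. At 90–120 mm3, mice were randomised (n = 5): saline, test compound 5 mg/kg, autophagy inhibitor 60 mg/kg, or combination, i.p. every other day for two weeks. Paraffin sections of fixed tumours were TUNEL-stained; brown positive cells were counted per 1500 tumour cells.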

[10] = test system: mRFP-GFP-LC3 puncta (autophagosomes, autolysosomes); assay: mRFP-GFP-LC3 adenovirus autophagy flux, confocal microscopy; format: cell-based, human; conditions: ECa109 and EC9706 cells, SFN 10 μmol/L or bafilomycin A1 100 nmol/L, 24 h, Fig. 3D
Method in brief: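 ECa109 and EC9706 cells (3 × 10⁵/well) were infected with mRFP-GFP-LC3 adenovirus for 48 h, then replated on glass-bottom dishes at 1 × 10⁴ cells/well. Treated with 10 μmol/L test compound or 100 nmol/L bafilomycin A1 for 24 h, fixed in 4% paraformaldehyde for 20 min and imaged by confocal microscopy. Yellow (green+red) puncta were scored as autophagosomes and red as autolysosomes, n = 3.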

[11] = test system: LC3, P62, NRF2, HO-1, BCL-2, BAX, cleaved-caspase 9; assay: Western blot of tumor tissues from xenograft mice; format: in vivo, athymic BALB/c male nude mice; conditions: SFN 5 mg/kg, Fig. 7G
Method in brief: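 Male athymic BALB/c nude mice, 4–6 weeks old, received 1 × 10⁷ ECa109 cells in 0.2 mL PBS s.c. in the right flank. […] Excised tumors were stored at −80 °C and immunoblotted (ECL detection), n = 3.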

[12] = organ weight/body weight × 100, xenograft mice, SFN 5 mg/kg, CQ 60 mg/kg i.p.

CCN(CC)CCCC(C)Nc1ccnc2cc(Cl)ccc12 (stereo not shown) [CQ, chloroquine, reference compound]
Effect on cell apoptosis (ECa109 cells [1]): no obvious effects on cell apoptosis | Effect on cell apoptosis (EC9706 cells [2]): no obvious effects on cell apoptosis | Expression of LC3B-II and P62 ([3]; CQ 20 μmol/L alone, Fig. 3C): promoted expression LC3B-II and P62 | Effect of CQ on SFN-induced NRF2 in nucleus (NRF2, HO-1; CQ 20 μmol/L combined with SFN 10 μmol/L, 48 h, Fig. 5F): markedly inhibited the activation of SFN to NRF2 | HCT ([4]; SFN 5 mg/kg, CQ 60 mg/kg i.p.): 43.05 ± 1.75% | HGB ([4]; SFN 5 mg/kg, CQ 60 mg/kg i.p.): 140.67 ± 6.31 g/L | MCH ([4]; SFN 5 mg/kg, CQ 60 mg/kg i.p.): 15.28 ± 0.28 pg | MCHC ([4]; SFN 5 mg/kg, CQ 60 mg/kg i.p.): 326.67 ± 4.50 g/L | MCV ([4]; SFN 5 mg/kg, CQ 60 mg/kg i.p.): 50.10 ± 0.78 fL | MPV ([4]; SFN 5 mg/kg, CQ 60 mg/kg i.p.): 6.52 ± 0.13 fL | PLT ([4]; SFN 5 mg/kg, CQ 60 mg/kg i.p.): 941.00 ± 45.99 × 10^9/L | RBC ([4]; SFN 5 mg/kg, CQ 60 mg/kg i.p.): 8.60 ± 0.38 × 10^12/L | RDW ([4]; SFN 5 mg/kg, CQ 60 mg/kg i.p.): 16.38 ± 0.08% | WBC ([4]; SFN 5 mg/kg, CQ 60 mg/kg i.p.): 4.71 ± 0.99 × 10^9/L | Toxicity to nude mice (overall) [4]: no obvious toxicity

Cc1ccccc1C(=O)N1CCc2cc(-c3nc(NC(=O)Cc4ccc5c(c4)OCO5)sc3C)ccc21 [ML385, reference compound]
Effect on cell viability (CCK-8) (ECa109 cells [5]; ECa109, ML385 0-200 μmol/L, 48 and 72 h, Fig. 4E): significantly inhibited cell viability | Effect on cell viability (CCK-8) (EC9706 cells [6]; EC9706, ML385 0-200 μmol/L, 48 and 72 h, Fig. 4E): significantly inhibited cell viability | Effect on colony formation (ECa109 cells [7]; ECa109, ML385, 7 days, Fig. 4F): significantly inhibited cell viability and colony formation | Effect on colony formation (EC9706 cells [8]; EC9706, ML385, 7 days, Fig. 4F): significantly inhibited cell viability and colony formation | Expression of LC3B-II and P62 ([3]; ML385 20 μmol/L alone, Fig. 4D): inhibited LC3B-II and promoted P62 expression | Expression of NRF2 and HO-1 (NRF2, HO-1; ML385 5-30 μmol/L, Fig. 4C): decreased expression of NRF2 and HO-1 in a dose-dependent manner

C[S+]([O-])CCCCN=C=S (stereo not shown) [SFN, Sulforaphane]
IC50 (ECa109 cells [5]; ECa-109, 24 h): 47.4 ± 1.68 µM | IC50 (ECa109 cells [5]; ECa-109, 48 h): 20.8 ± 1.32 µM | IC50 (ECa109 cells [5]; ECa-109, 72 h): 15.2 ± 1.18 µM | IC50 (EC9706 cells [6]; EC9706, 24 h): 75.3 ± 1.88 µM | IC50 (EC9706 cells [6]; EC9706, 48 h): 41 ± 1.7 µM | IC50 (EC9706 cells [6]; EC9706, 72 h): 17.5 ± 1.24 µM | IC50 (Het-1A cells; 48 h): 34.1 ± 1.53 µM | IC50 (Het-1A cells; 72 h): 21.3 ± 1.33 µM | Effect on colony formation (ECa109 cells [7]; ECa109, SFN 5 and 10 μmol/L, 7 days, Fig. 1C): significantly inhibited the colony formation | Effect on colony formation (EC9706 cells [8]; EC9706, SFN 5 and 10 μmol/L, 7 days, Fig. 1C): significantly inhibited the colony formation | Level of cleaved-caspase 9 [9]: increased the levels of cleaved-caspase 9 in a time-dependent manner | Expression of LC3B-II and P62 ([3]; SFN 10 μmol/L, 0-24 h, Fig. 3A): increased LC3B-II and decreased P62 | Expression of ATG3, ATG5 and ATG7 ([3]; SFN 10 μmol/L, 0-24 h, Fig. 4A): no changes | Expression of NRF2 in nucleus (NRF2, HO-1; SFN 5 and 10 μmol/L, Fig. 4B): increased the expression of NRF2 in nucleus | TUNEL positive cells in tumor tissue compared with control (ECa109 xenografts): large number of TUNEL positive cells | HCT ([4]; SFN 5 mg/kg, CQ 60 mg/kg i.p.): 42.62 ± 4.07% | HGB ([4]; SFN 5 mg/kg, CQ 60 mg/kg i.p.): 139.00 ± 13.78 g/L | MCH ([4]; SFN 5 mg/kg, CQ 60 mg/kg i.p.): 15.20 ± 0.65 pg | MCHC ([4]; SFN 5 mg/kg, CQ 60 mg/kg i.p.): 326.17 ± 3.82 g/L | MCV ([4]; SFN 5 mg/kg, CQ 60 mg/kg i.p.): 49.62 ± 0.55 fL | MPV ([4]; SFN 5 mg/kg, CQ 60 mg/kg i.p.): 6.62 ± 0.17 fL | PLT ([4]; SFN 5 mg/kg, CQ 60 mg/kg i.p.): 867.83 ± 134.68 × 10^9/L | RBC ([4]; SFN 5 mg/kg, CQ 60 mg/kg i.p.): 8.59 ± 0.83 × 10^12/L | RDW ([4]; SFN 5 mg/kg, CQ 60 mg/kg i.p.): 16.18 ± 0.08% | WBC ([4]; SFN 5 mg/kg, CQ 60 mg/kg i.p.): 4.18 ± 0.48 × 10^9/L | Relative organ weight, heart [4, 12]: 0.63 ± 0.13% | Relative organ weight, left kidney [4, 12]: 0.84 ± 0.19% | Relative organ weight, liver [4, 12]: 6.74 ± 0.35% | Relative organ weight, lung [4, 12]: 0.72 ± 0.19% | Relative organ weight, right kidney [4, 12]: 0.98 ± 0.17% | Relative organ weight, spleen [4, 12]: 0.79 ± 0.14% | Toxicity to nude mice (overall) [4]: no obvious toxicity | Fluorescent puncta (yellow = autophagosomes, red = autolysosomes) [10]: many yellow puncta and red puncta | LC3B-II and P62 expression in tumors compared to control [11]: increased of LC3B-Ⅱ and decreased P62 expression

COC(=O)C[C@H](NC(=O)[C@H](C)NC(=O)[C@@H](NC(=O)OCc1ccccc1)C(C)C)C(=O)CF [Z-VAD-FMK, reference compound] (Cbz-Val-Ala-Asp(OMe)-CH2F)
Effect on cell proliferation (CCK-8) (ECa109 cells [5]; ECa109, Z-VAD-FMK 20 μmol/L alone, 48 h, Fig. 2C): no obvious effects on cell proliferation | Effect on cell proliferation (CCK-8) (EC9706 cells [6]; EC9706, Z-VAD-FMK 20 μmol/L alone, 48 h, Fig. 2C): no obvious effects on cell proliferation

CO/C1=C\C(C)=C\[C@@H](C)[C@@H](O)[C@@H](C)C/C(C)=C/C=C/[C@H](OC)[C@@H]([C@@H](C)[C@@H](O)[C@H](C)[C@@]2(O)C[C@@H](O)[C@H](C)[C@@H](C(C)C)O2)OC1=O [bafilomycin A1, reference compound]
Fluorescent puncta (yellow = autophagosomes, red = autolysosomes) [10]: many yellow puncta

— paper PMC8148075 (Acta Pharmaceutica Sinica. B, 2020)
